An excerpt weighted towards active compounds, which were near 3.7% of everything screened.
hERG rescue: hERG rescue from dofetilide block, primary screen, cell-based, CHO-hERG, FluxOR thallium flux, dofetilide IC70. Voltage-gated inwardly rectifying potassium channel KCNH2 (Homo sapiens), Q12809. dofetilide IC70 present. activation (rescue from dofetilide block), less the hit threshold, % at 10 µM. hit rate 0.51% among 310,000;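 active = activation above the mean of controls blocked by dofetilide plus 5 SD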;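 note: thallium influx through hERG after potassium depolarization seen as dye fluorescence rise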
KCNK9 block: KCNK9 potassium channel inhibitors, primary screen, HEK293 cells, thallium flux; Potassium channel subfamily K member 9 (Homo sapiens), Q9NPC2; FluxOR thallium flux fluorescence; active compounds read low; B-score at 10 µM; hit rate 1.2% among 310,000; AID 488922, 2010;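 active = ratio B-score over 3 SD below the library mean, with starting fluorescence within 5 SD of its mean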;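 note: negative B-score means less thallium flux so channel inhibition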
Target sequence (Q9NPC2 whole entry, looked up): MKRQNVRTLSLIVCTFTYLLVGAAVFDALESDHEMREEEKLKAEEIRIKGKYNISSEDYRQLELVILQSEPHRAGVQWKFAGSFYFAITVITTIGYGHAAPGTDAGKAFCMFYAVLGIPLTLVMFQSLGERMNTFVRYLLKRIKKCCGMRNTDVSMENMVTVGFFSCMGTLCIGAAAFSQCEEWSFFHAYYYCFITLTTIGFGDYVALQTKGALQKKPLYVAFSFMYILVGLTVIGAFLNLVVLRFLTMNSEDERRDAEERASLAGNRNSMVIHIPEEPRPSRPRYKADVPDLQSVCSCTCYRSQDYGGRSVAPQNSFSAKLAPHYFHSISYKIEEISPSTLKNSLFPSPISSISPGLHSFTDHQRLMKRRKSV
KCNK3 inh: human KCNK3 channel inhibitors, primary screen, CHO cells, FluxOR thallium flux, B-score; Potassium channel subfamily K member 3 (Homo sapiens), O14649; FluxOR fluorescence; active compounds read low; B-score at 10 µM; hit rate 0.84% among 340,000; AID 602410, 2012;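 active = B-score under library mean minus 4 SD, starting fluorescence ratio at most library mean plus 5 SD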;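 note: more negative B-score means stronger inhibition of thallium flux through KCNK3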
Kir21 block: inhibitors of mouse Kir2.1 inward-rectifier potassium channel. Inward rectifier potassium channel 2 (Mus musculus), P35561. B-score at 10 µM. HEK293-Kir2.1, FluxOR thallium flux fluorescence; active compounds read low. hit rate 0.85% among 310,000. AID 1672, 2009;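 active = fluorescence ratio B-score at or below minus 3 SD of library scores, with starting-brightness B-score within 2 SD, cut at about -4.2 in these data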;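 note: channel flux triggered by added potassium and thallium sulfate stimulus; B-score of peak minus minimum fluorescence over baseline after thallium stimulus; more negative B-score means stronger Kir2.1 block with less thallium influx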
KCNQ1 act: potentiators or activators of KCNQ1 channel, primary screen, cell-based, thallium flux, high-throughput. Potassium voltage-gated channel subfamily KQT member 1 (Homo sapiens), P51787. CHO-K1 KCNQ1, thallium flux FluxOR fluorescence; active compounds read high. B-score at 10 µM. hit rate 0.35% among 310,000. AID 2648, 2010;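 active = fluorescence ratio B-score, a plate-corrected score, at least three library SD, with initial intensity B-score within 5 SD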
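Material: CHO-K1 cells stably expressing KCNQ1. Medium: assay buffer for compound exposure, DMSO matched across wells. Reagent: K+/Tl+ depolarizing stimulus. Compound dosing: single-concentration screen. Times: 37 °C overnight plating, 90-min dark dye load, 20-min compound pretreatment. Technique: FluxOR Tl+ flux fluorescence.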
KCNQ1 inh: inhibitors of human KCNQ1 channel, primary screen, cell-based, thallium flux, high-throughput; Potassium voltage-gated channel subfamily KQT member 1 (Homo sapiens), P51787; CHO-K1 KCNQ1, FluxOR thallium flux fluorescence; active compounds read high; B-score at 10 µM; hit rate 1.3% among 310,000;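 active = compounds whose thallium flux B-score, printed positive for inhibition, exceeds three library SD while starting fluorescence stays within three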;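 note: channel opened by potassium depolarization with thallium stimulus after 20 min compound exposure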
KCNK9 block conf: KCNK9 potassium channel inhibitors, confirmation, HEK293 cells, thallium flux, duplicate; shares compounds with KCNK9 block; FluxOR thallium flux fluorescence; inhibition, % at 10 µM; hit rate 43% among 4,900; AID 492992, 2010;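 active = thallium signal inhibited by more than 5 SD of the compound-free buffer control wells, on both duplicate plates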;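 note: 0% = assay buffer control wells without compound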
Kir2-1 spec: mouse Kir2.1 channel inhibition, confirmation, selectivity assay for KCNK9 modulator project, cell-based, HEK293, thallium flux; shares compounds with KCNK9 block; Kir2.1 cells, FluxOR thallium flux fluorescence; inhibition, % at 10 µM; hit rate 4% among 4,900; AID 492993, 2010;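 active = thallium signal drop more than 5 SD beyond the mean of the no-compound control wells, seen in both duplicate plates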;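 note: signal is fluorescence rise after thallium addition divided by baseline fluorescence; plate controls were assay buffer only for no effect and full block by chlorpromazine control for full effect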
HEK293 Tl ctr: thallium flux in non-induced HEK293 cells, confirmation, counter-screen for KCNK9 inhibitor project, cell-based, second counter screen, non-induced KCNK9-HEK293 | FluxOR thallium flux | shares compounds with KCNK9 block | inhibition, % at 10 µM | hit rate 40% among 4,900;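 active = thallium signal drop beyond 5 SD of the untreated control mean, on both duplicate plates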;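 note: plate controls were buffer only IC0 wells for no effect and SID17386958 at its maximal inhibitory level for full effect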
Active calls of the source: *; i = inactive; / = no result given.

SMILES | hERG rescue | KCNK9 block | KCNK3 inh | Kir21 block | KCNQ1 act | KCNQ1 inh | KCNK9 block conf | Kir2-1 spec | HEK293 Tl ctr
c1cc2c(cc1Nc1nc(-c3ccc4c(c3)OCO4)cs1)OCCO2 | -13 | i | i | 0.1 | i | i | / | / | /
O=C(CN1C(=O)C(=O)N(C2CCCC2)C1=O)Nc1ccccc1OC(F)F | / | / | i | / | / | / | / | / | /
CCSc1nnc(NC(=O)CCN2C(=O)C3CCCCC3C2=O)s1 (stereo not drawn) | / | / | i | / | / | / | / | / | /
COc1ccc(CN(C)C(=O)CCN2C(=O)c3ccccc3C2=O)c(OC)c1OC | -1 | i | i | 1.3 | i | i | / | / | /
COc1ccc(S(=O)(=O)N2CCc3ccccc32)cc1C(=O)NC1(C)CCS(=O)(=O)C1 (stereo not drawn) | / | / | i | / | / | / | / | / | /
Cc1ccc(-c2csc3nc(SCC(=O)N(C)C)n(Cc4ccccc4)c(=O)c23)cc1 | -14 | -9.5* | i | 0.51 | i | i | 50%* | i | 28%*
CCOC(=O)Cn1cnc2scc(-c3ccc(C)c(C)c3)c2c1=O | -6 | i | i | 0.97 | i | i | i | i | i
N#Cc1ccc(Cl)cc1NC(=O)CSc1nc2nc(-c3cccs3)cc(C(F)(F)F)c2c(=O)[nH]1 | -9 | i | / | -0.2 | i | i | / | / | /
CCS(=O)(=O)c1ncc(Cl)c(C(=O)Nc2ccc(S(=O)(=O)N3CCCC(C)C3)cc2)n1 (stereo not drawn) | -8 | i | i | 1.8 | i | i | / | / | /
C=CCNc1nc(-c2cc3ccccc3o2)cs1 | -4 | i | i | -0.28 | i | i | / | / | /
CC(C)(C)S(=O)(=O)N1C[C@H]2CC/C=C\C/C(c3ccccc3)=C\2[C@@H]1CCO | / | / | i | / | / | / | / | / | /
O=C(COc1ccc(Cl)cc1Cl)NCCCCc1ccccc1 | -12 | i | i | 0.55 | i | i | i | i | 24%*
CC1c2cccn2CCN1S(=O)(=O)c1ccccc1 (stereo not drawn) | / | / | i | / | / | / | / | / | /
CC(C)C1C(=O)CC(c2ccccc2)NC1c1ccccc1 (stereo not drawn) | -5 | -11* | i | 0.13 | i | i | 40%* | i | i
CCCCCC(=O)N1CCCC(c2nc(-c3ccc(OC)cc3)no2)C1 (stereo not drawn) | -13 | i | i | -1.1 | i | i | i | i | i
CCOC(=O)C(CSCc1ccccc1)NC(=O)OC(C)(C)C (stereo not drawn) | -6 | i | i | -4.3* | i | i | i | i | i
CCOC(=O)c1c(C)[nH]c(C)c1C(=O)CSc1nc2ccccc2c(=O)n1-c1ccc(F)cc1 | -15 | -10* | i | 0.05 | i | i | i | i | i
COc1c(C)cc(C(=O)C2CCCN(C(=O)/C=C/c3ccccn3)C2)cc1C (stereo not drawn) | -16 | i | i | -0.45 | i | i | i | i | i
CN(C)CC1(C)Cc2ccsc2C1O (stereo not drawn) | / | / | i | / | / | / | / | / | /

Screening results as filed in PubChem.
